ChEMBL document CHEMBL1129738, “3-Aryl-1,2-diacetamidopropane derivatives as novel and potent NK-1 receptor antagonists” (J Med Chem, 1996)

Tests used:
Substance-P receptor [1] = biological target: Substance-P receptor (Homo sapiens, UniProt P25103); experiment: Inhibitory activity against Tachykinin receptor 1 in human IM-9 cells using [125I]-labeled Boltan-Hunter substance P as radioligand; format: cell-based
Substance-K receptor = biological target: T1, Substance-K receptor (Oryctolagus cuniculus, UniProt P79218); experiment: Inhibition of neurokinin A induced contraction of rabbit pulmonary artery (RPA) tissue expressing Tachykinin receptor 2; format: functional, tissue-based; conditions: read-out: pA2 (converted)
T1 sequence (P79218 whole entry): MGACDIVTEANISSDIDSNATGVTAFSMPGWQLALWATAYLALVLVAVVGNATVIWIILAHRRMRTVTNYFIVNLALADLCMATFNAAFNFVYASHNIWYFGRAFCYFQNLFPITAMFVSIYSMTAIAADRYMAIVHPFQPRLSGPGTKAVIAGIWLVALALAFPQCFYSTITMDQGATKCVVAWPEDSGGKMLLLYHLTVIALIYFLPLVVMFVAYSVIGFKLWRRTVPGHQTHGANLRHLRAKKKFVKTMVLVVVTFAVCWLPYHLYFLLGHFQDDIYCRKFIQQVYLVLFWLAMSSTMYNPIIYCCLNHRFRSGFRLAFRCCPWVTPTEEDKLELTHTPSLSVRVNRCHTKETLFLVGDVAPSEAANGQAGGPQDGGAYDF

U11 MG = experiment: In vitro inhibitory activity against P induced phosphatidyl inositol turnover in UC-11 MG Astrocytoma cells; format: functional, cell-based, Homo sapiens
Outline: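 Human UC-11 MG astrocytoma cells; inhibition of substance P-induced phosphatidylinositol turnover; Ki in nM; mean of two determinations.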

U-373 MG (Homo sapiens) = experiment: In vitro inhibitory activity against P induced IL-6 secretion in U-373 MG Astrocytoma cells
Substance-P receptor [2] = biological target: Substance-P receptor (Rattus norvegicus, UniProt P14600); experiment: Inhibitory activity against Tachykinin receptor 1 in rat brain using [125I]-labeled Boltan-Hunter substance P as radioligand; format: tissue-based
Substance-P receptor [3] = biological target: Substance-P receptor (Mus musculus, UniProt P30548); experiment: Inhibitory activity against Tachykinin receptor 1 in mouse brain using [125I]-labeled Boltan-Hunter substance P as radioligand; format: tissue-based
Substance-P receptor [4] = biological target: Substance-P receptor (Cavia porcellus, UniProt P30547); experiment: Inhibitory activity against Tachykinin receptor 1 in guinea pig brain using [125I]-labeled Boltan-Hunter substance P as radioligand
Neuromedin-K receptor = biological target: T2, Neuromedin-K receptor (Rattus norvegicus, UniProt P16177); experiment: Inhibition of neurokinin B induced contraction of rat portal vein (RPV) tissue expressing Tachykinin receptor 3; format: functional; conditions: read-out: pA2 (converted)
T2 sequence (P16177 whole entry): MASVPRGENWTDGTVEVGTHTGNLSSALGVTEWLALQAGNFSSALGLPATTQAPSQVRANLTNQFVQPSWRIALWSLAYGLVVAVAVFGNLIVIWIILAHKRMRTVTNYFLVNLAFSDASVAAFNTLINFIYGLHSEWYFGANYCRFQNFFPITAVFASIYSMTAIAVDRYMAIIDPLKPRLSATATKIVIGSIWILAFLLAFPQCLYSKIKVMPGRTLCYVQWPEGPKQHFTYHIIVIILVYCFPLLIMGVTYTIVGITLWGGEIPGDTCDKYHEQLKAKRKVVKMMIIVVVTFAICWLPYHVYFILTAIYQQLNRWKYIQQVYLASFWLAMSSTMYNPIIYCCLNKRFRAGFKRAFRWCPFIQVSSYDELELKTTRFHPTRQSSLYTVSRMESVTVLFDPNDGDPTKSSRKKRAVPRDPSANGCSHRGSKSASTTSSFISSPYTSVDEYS

Substance-P receptor (Mus musculus, UniProt P30548), sequence (P30548 whole entry): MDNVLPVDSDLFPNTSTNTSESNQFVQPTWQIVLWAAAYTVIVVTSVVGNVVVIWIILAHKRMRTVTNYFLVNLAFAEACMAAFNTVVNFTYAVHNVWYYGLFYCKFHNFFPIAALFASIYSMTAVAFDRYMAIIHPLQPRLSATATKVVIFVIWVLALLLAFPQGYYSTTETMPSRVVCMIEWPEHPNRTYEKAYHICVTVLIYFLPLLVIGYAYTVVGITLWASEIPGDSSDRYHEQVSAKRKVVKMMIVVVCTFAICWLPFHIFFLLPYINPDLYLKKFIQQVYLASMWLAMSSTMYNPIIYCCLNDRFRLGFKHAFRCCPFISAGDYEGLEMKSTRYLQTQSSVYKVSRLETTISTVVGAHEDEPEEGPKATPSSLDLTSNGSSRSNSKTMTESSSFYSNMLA
Substance-P receptor (Homo sapiens, UniProt P25103), sequence (P25103 whole entry): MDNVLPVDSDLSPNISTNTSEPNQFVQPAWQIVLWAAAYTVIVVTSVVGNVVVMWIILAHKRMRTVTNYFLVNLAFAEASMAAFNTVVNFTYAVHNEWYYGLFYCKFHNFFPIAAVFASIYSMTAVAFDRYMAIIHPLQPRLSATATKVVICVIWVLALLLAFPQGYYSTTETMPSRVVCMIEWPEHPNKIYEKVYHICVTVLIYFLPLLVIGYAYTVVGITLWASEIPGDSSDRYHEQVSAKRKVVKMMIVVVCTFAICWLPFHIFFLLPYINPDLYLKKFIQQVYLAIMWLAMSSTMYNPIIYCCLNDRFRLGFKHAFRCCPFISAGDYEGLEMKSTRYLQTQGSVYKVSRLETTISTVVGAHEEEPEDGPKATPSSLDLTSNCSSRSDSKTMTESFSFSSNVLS
Substance-P receptor (Rattus norvegicus, UniProt P14600), sequence (P14600 whole entry): as the sequence (P30548 whole entry) above, with V7M, T15I, I266V, D367E counted along it
Substance-P receptor (Cavia porcellus, UniProt P30547), sequence (P30547 whole entry): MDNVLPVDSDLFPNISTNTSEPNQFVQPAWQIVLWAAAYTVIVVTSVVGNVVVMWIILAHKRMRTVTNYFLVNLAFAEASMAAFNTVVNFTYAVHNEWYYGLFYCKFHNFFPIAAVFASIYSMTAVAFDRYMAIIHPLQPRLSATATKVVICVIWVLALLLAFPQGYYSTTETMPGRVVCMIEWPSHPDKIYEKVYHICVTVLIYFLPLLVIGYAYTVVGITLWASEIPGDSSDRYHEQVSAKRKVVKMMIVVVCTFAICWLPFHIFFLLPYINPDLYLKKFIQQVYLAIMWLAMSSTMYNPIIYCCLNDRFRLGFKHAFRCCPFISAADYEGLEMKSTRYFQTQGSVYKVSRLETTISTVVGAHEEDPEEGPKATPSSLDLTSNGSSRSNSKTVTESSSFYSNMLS

SMILES	IC50 (Substance-P receptor [1])	further results
CC(=O)N(CC(Cc1c[nH]c2ccccc12)NC(=O)CN1CCN(c2ccccc2)CC1)c1ccccc1 (centres undefined)	> 5000 nM	–
CSc1ccccc1CN(CC(Cc1c[nH]c2ccccc12)NC(=O)CN1CCN(c2ccccc2)CC1)C(C)=O (centres undefined)	7.2 nM	–
COc1ccccc1CN(CC(NC(=O)CN1CCN(c2ccccc2)CC1)C(C)C)C(C)=O (centres undefined)	> 5000 nM	–
CC(=O)N(Cc1ccccc1Cl)CC(Cc1c[nH]c2ccccc12)NC(=O)CN1CCN(c2ccccc2)CC1 (centres undefined)	1.9 nM	–
COc1ccccc1CN(C[C@H](Cc1c[nH]c2ccccc12)NC(=O)CN1CCN(c2ccccc2)CC1)C(C)=O	–	Kb (Substance-K receptor): 20000 nM; Ki (U11 MG): 630 nM; Ki (U-373 MG (Homo sapiens)): 3500 nM
CC(=O)N(Cc1ccccc1Cl)C[C@H](Cc1c[nH]c2ccccc12)NC(=O)CN1CCC(N2CCCCC2)CC1	159 nM	–
COc1ccccc1CN(C=O)CC(Cc1c[nH]c2ccccc12)NC(=O)CN1CCN(c2ccccc2)CC1 (centres undefined)	0.8 nM	–
CC(=O)N(Cc1ccccc1)CC(Cc1c[nH]c2ccccc12)NC(=O)CN1CCN(c2ccccc2)CC1 (centres undefined)	2.2 nM	–
COc1ccccc1CN(CC(Cc1c[nH]c2ccccc12)NC(=O)CN1CCN(c2ccccc2)CC1)C(=O)CN(C)C (centres undefined)	1.54 nM	IC50 (Substance-P receptor [2]): 480 nM; IC50 (Substance-P receptor [3]): 200 nM
COc1ccccc1CN(CC(Cc1c[nH]c2ccccc12)NC(=O)CN1CCN(c2ccccc2)CC1)S(C)(=O)=O (centres undefined)	4 nM	–
CCN(Cc1ccccc1OC)CC(Cc1c[nH]c2ccccc12)NC(=O)CN1CCN(c2ccccc2)CC1 (centres undefined)	85 nM	–
COc1ccccc1CN(CC(Cc1c[nH]c2ccccc12)NC(=O)CN1CCN(C)CC1)C(C)=O (centres undefined)	5.3 nM	–
COc1ccccc1CN(CC(Cc1cccc2ccccc12)NC(=O)CN1CCN(c2ccccc2)CC1)C(C)=O (centres undefined)	2.73 nM	–
CC(=O)N(Cc1ccccc1[N+](=O)[O-])CC(Cc1c[nH]c2ccccc12)NC(=O)CN1CCN(c2ccccc2)CC1 (centres undefined)	3 nM	–
CC(=O)N(Cc1ccccc1C)CC(Cc1c[nH]c2ccccc12)NC(=O)CN1CCN(c2ccccc2)CC1 (centres undefined)	3.2 nM	–
COC(=O)CC(=O)N(Cc1ccccc1OC)CC(Cc1c[nH]c2ccccc12)NC(=O)CN1CCN(c2ccccc2)CC1 (centres undefined)	1.28 nM	–

SMILES	IC50 (Substance-P receptor [1])	further results
COc1ccccc1CN[C@H]1C2CCN(CC2)[C@H]1C(c1ccccc1)c1ccccc1 [CP-96345]	–	Kb (Substance-K receptor): 50100 nM; Kb (Neuromedin-K receptor): 2510 nM; Ki (U11 MG): 5.2 nM; Ki (U-373 MG (Homo sapiens)): 4 nM
COc1ccccc1CN(CC(CC1CNc2ccccc21)NC(=O)CN1CCN(c2ccccc2)CC1)C(C)=O (centres undefined)	27.4 nM	–
COc1ccccc1CN(CC(NC(=O)CN1CCN(c2ccccc2)CC1)c1ccccc1)C(C)=O (centres undefined)	474 nM	–
COc1ccccc1CN(CC(Cc1ccc2ccccc2c1)NC(=O)CN1CCN(c2ccccc2)CC1)C(C)=O (centres undefined)	11 nM	–
COc1ccccc1CN(CC(Cc1c[nH]c2ccccc12)NC(=O)CN1CCCCC1)C(C)=O (centres undefined)	33 nM	–
COc1ccccc1CC(=N)N1C[C@@H]2C(=O)CCC(c3ccccc3)(c3ccccc3)[C@@H]2C1	30 nM	IC50 (Substance-P receptor [4]): 32 nM; IC50 (Substance-P receptor [2]): 6.7 nM; IC50 (Substance-P receptor [3]): 8.7 nM
CC(=O)N(CCc1ccccc1)CC(Cc1c[nH]c2ccccc12)NC(=O)CN1CCN(c2ccccc2)CC1 (centres undefined)	126 nM	–
COc1ccccc1CN(C[C@@H](Cc1c[nH]c2ccccc12)NC(=O)CN1CCN(c2ccccc2)CC1)C(C)=O	–	Ki (U11 MG): 0.48 nM; Ki (U-373 MG (Homo sapiens)): 1.2 nM
COc1ccccc1CN(CC(Cc1csc2ccccc12)NC(=O)CN1CCN(c2ccccc2)CC1)C(C)=O (centres undefined)	1.18 nM	–
COc1ccccc1CN(CC(Cc1c[nH]c2ccccc12)NC(=O)CN1CCC(c2ccccc2)CC1)C(C)=O (centres undefined)	4.5 nM	–
CCOC(=O)N(Cc1ccccc1OC)CC(Cc1c[nH]c2ccccc12)NC(=O)CN1CCN(c2ccccc2)CC1 (centres undefined)	5.5 nM	–
CC(=O)N(CC1CCCCC1)CC(Cc1c[nH]c2ccccc12)NC(=O)CN1CCN(c2ccccc2)CC1 (centres undefined)	21.9 nM	–
CNC(=O)N(Cc1ccccc1OC)CC(Cc1c[nH]c2ccccc12)NC(=O)CN1CCN(c2ccccc2)CC1 (centres undefined)	3 nM	–
COc1ccccc1CN(C[C@H](Cc1c[nH]c2ccccc12)NC(=O)CN1CCC(N2CCCCC2)CC1)C(C)=O	–	Kb (Substance-K receptor): 20000 nM; Kb (Neuromedin-K receptor): 200 nM; Ki (U11 MG): 5600 nM
COc1ccccc1CN(C[C@@H](Cc1c[nH]c2ccccc12)NC(=O)CN1CCC(N2CCCCC2)CC1)C(C)=O [LANEPITANT]	–	Kb (Substance-K receptor): 20000 nM; Kb (Neuromedin-K receptor): 20000 nM; Ki (U11 MG): 1.3 nM; Ki (U-373 MG (Homo sapiens)): 5.5 nM

Second part, led by results:

IC50 (Substance-P receptor [1])	SMILES	further results
27 nM	COc1ccccc1CN(CC(Cc1c[nH]c2ccccc12)NC(=O)CN1CCOCC1)C(C)=O (centres undefined)	–
2.8 nM	COc1ccccc1CN(CC(Cc1c[nH]c2ccccc12)NC(=O)CN1CCC(N(C)C)CC1)C(C)=O (centres undefined)	–
149 nM	CCCCN(CC(Cc1c[nH]c2ccccc12)NC(=O)CN1CCN(c2ccccc2)CC1)C(C)=O (centres undefined)	–
> 5000 nM	CC(=O)N(C)CC(Cc1c[nH]c2ccccc12)NC(=O)CN1CCN(c2ccccc2)CC1 (centres undefined)	–
0.18 nM	CC(=O)N(Cc1ccccc1Cl)CC(Cc1c[nH]c2ccccc12)NC(=O)CN1CCC(N2CCCCC2)CC1 (centres undefined)	–
0.81 nM	CCC(=O)N(Cc1ccccc1OC)CC(Cc1c[nH]c2ccccc12)NC(=O)CN1CCN(c2ccccc2)CC1 (centres undefined)	–
> 5000 nM	COc1ccccc1CN(CCNC(=O)CN1CCN(c2ccccc2)CC1)C(C)=O	–
0.18 nM	COc1ccccc1CN(C[C@@H](Cc1c[nH]c2ccccc12)NC(=O)CN1CCN(C2CCCCC2)CC1)C(C)=O	IC50 (Substance-P receptor [2]): 1.5 nM; IC50 (Substance-P receptor [3]): 1.3 nM
3.1 nM	COc1ccccc1CN(CC(Cc1c[nH]c2ccccc12)NC(=O)CN1CC=C(c2ccccc2)CC1)C(C)=O (centres undefined)	–
2 nM	COc1ccccc1CN(CC(Cc1c[nH]c2ccccc12)NC(=O)CN1CCN(c2ccccc2)CC1)C(=O)c1ccccc1 (centres undefined)	–
338 nM	COc1ccccc1CN(CC(NC(=O)CN1CCN(c2ccccc2)CC1)c1ccc(Cl)c(Cl)c1)C(C)=O (centres undefined)	–
0.98 nM	COc1ccccc1CN(CC(Cc1c[nH]c2ccccc12)NC(=O)CN1CCN(Cc2ccccc2)CC1)C(C)=O (centres undefined)	IC50 (Substance-P receptor [4]): 0.88 nM; IC50 (Substance-P receptor [2]): 16 nM
2.5 nM	COc1ccc(CN(CC(Cc2c[nH]c3ccccc23)NC(=O)CN2CCN(c3ccccc3)CC2)C(C)=O)cc1 (centres undefined)	IC50 (Substance-P receptor [2]): 1100 nM
51 nM	COc1ccccc1CNCC(Cc1c[nH]c2ccccc12)NC(=O)CN1CCN(c2ccccc2)CC1 (centres undefined)	–
0.34 nM	COc1ccccc1CN(CC(Cc1c[nH]c2ccccc12)NC(=O)CN1CCN(C2CCCCC2)CC1)C(C)=O (centres undefined)	–
3.2 nM	CC(=O)N(Cc1ccccc1C(F)(F)F)CC(Cc1c[nH]c2ccccc12)NC(=O)CN1CCN(c2ccccc2)CC1 (centres undefined)	–
80.9 nM	COc1ccccc1CN(C[C@H](Cc1c[nH]c2ccccc12)NC(=O)CN1CCN(C2CCCCC2)CC1)C(C)=O	–
